Structures are written as SMILES.

This assay has as its target T1, Glucocorticoid receptor (Homo sapiens, UniProt P04150).
T1 sequence (P04150 whole entry): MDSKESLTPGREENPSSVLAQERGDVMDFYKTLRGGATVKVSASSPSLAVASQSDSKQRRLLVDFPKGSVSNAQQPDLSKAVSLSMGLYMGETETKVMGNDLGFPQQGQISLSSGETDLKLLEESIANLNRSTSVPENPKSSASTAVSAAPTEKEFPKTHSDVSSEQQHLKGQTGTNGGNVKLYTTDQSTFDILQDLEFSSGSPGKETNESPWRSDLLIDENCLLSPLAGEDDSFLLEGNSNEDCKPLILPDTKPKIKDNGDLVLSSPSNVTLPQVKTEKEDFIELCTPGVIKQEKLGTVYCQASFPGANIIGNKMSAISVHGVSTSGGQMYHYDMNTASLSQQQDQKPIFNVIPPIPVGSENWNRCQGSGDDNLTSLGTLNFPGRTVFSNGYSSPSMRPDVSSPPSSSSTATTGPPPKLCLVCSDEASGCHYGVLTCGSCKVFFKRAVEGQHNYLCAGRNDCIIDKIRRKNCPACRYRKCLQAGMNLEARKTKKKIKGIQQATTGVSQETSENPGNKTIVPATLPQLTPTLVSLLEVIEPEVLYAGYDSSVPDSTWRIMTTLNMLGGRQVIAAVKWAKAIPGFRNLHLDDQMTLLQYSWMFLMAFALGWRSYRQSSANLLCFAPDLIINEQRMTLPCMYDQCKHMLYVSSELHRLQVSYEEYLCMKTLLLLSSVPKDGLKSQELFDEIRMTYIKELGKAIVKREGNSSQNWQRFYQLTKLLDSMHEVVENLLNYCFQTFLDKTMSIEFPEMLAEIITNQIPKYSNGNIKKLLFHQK
In words: Inhibition of GR-mediated transactivation of galactosidase reporter gene in HEK293 cells expressing 11betaHSD1. In a few lines: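 HEK-293 cells transfected with pMMTV-LacZ, pCMV-LUC, GR, 11β-HSD1 and H6PDH plasmids. After 6 h, washed into steroid-free medium, then 24 h with 250 nM cortisone and graded inhibitor. β-Galactosidase normalized to luciferase, as % of steroid-only control. IC50 from four independent experiments, means ± SD.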
(In general: Reporter assays use an easily measured gene product as a stand-in for the process of interest.)

Consider `CC(=O)OC1CC[C@]2(C)C3=C(C(=O)C[C@H]2C1(C)C)[C@]1(C)CCC(C(C)CCC(=O)O)[C@@]1(C)CC3=O` (stereo partly drawn) [4-((5R,10S,13R,14R)-3-acetoxy-4,4,10,13,14-pentamethyl-7,11-dioxo-2,3,4,5,6,7,10,11,12,13,14,15,16,17-tetradecahydro-1H-cyclopenta[a]phenanthren-17-yl)pentanoic acid], for which the IC50 (usually the concentration needed to halve the response being measured) amounted to 2.09 µM.

The values are drawn from BindingDB's records for doi:10.1021/jm0600794 (University of Innsbruck, 2006).
